Laboratory results: ChEMBL document CHEMBL1137290, “Design, synthesis, and biological evaluation of a new class of small molecule peptide mimetics targeting the melanocortin receptors” (Bioorg Med Chem Lett, 2006)

Assays:
[1] = target: T1, Melanocortin receptor 5 (Homo sapiens, UniProt P33032); experiment: Activity at human MC5R expressed in HEK293 cells assessed by measuring intracellular cAMP accumulation; assay type: functional, cell-based
How it was run: (§1)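 Whole HEK293 cells expressing the human melanocortin receptor were incubated with ligand, and the cAMP they produced was measured as the read-out of adenylate cyclase activation.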

[2] = target: T1, Melanocortin receptor 5; experiment: Displacement of [125I]NDP-alpha-MSH from human MC5R expressed in HEK293 cells; assay type: cell-based
[3] = target: T2, Melanocortin receptor 3 (Homo sapiens, UniProt P41968); experiment: Displacement of [125I]NDP-alpha-MSH from human MC3R expressed in HEK293 cells; assay type: cell-based
[4] = target: T3, Melanocortin receptor 4 (Homo sapiens, UniProt P32245); experiment: Activity at human MC4R expressed in HEK293 cells assessed by measuring intracellular cAMP accumulation; assay type: functional, cell-based; how it was run: as §1
[5] = target: T4, Melanocyte-stimulating hormone receptor (Homo sapiens, UniProt Q01726); experiment: Activity at human MC1R expressed in HEK293 cells assessed by measuring intracellular cAMP accumulation; assay type: functional, cell-based; how it was run: as §1
Target sequence in this assay (Q01726 whole entry): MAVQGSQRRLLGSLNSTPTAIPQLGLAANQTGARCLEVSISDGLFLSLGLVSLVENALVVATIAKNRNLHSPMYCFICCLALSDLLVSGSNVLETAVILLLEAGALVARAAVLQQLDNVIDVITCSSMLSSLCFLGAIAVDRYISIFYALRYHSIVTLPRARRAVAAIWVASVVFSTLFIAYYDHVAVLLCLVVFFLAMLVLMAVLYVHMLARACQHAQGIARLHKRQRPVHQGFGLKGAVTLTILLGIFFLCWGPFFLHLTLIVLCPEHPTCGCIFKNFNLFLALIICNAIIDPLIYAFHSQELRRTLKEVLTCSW

[6] = target: T4, Melanocyte-stimulating hormone receptor; experiment: Displacement of [125I]NDP-alpha-MSH from human MC1R expressed in HEK293 cells; assay type: cell-based
Target sequence in this assay (Q01726 whole entry): as above

[7] = target: T2, Melanocortin receptor 3; experiment: Activity at human MC3R expressed in HEK293 cells assessed by measuring intracellular cAMP accumulation; assay type: functional, cell-based; how it was run: as §1
[8] = target: T3, Melanocortin receptor 4; experiment: Displacement of [125I]NDP-alpha-MSH from human MC4R expressed in HEK293 cells; assay type: cell-based
[9] = target: T1, Melanocortin receptor 5; experiment: Activity at human MC5R expressed in HEK293 cells assessed as activation of adenylate cyclase; assay type: functional, cell-based; set-up: concentration or dose not given beside the values; how it was run: as §1
[10] = target: T2, Melanocortin receptor 3; experiment: Activity at human MC3R expressed in HEK293 cells assessed as activation of adenylate cyclase; assay type: functional, cell-based; set-up: concentration or dose not given beside the values; how it was run: as §1
[11] = target: T3, Melanocortin receptor 4; experiment: Activity at human MC4R expressed in HEK293 cells assessed as activation of adenylate cyclase; assay type: functional, cell-based; set-up: concentration or dose not given beside the values; how it was run: as §1
[12] = target: T4, Melanocyte-stimulating hormone receptor; experiment: Activity at human MC1R expressed in HEK293 cells assessed as activation of adenylate cyclase; assay type: functional, cell-based; set-up: concentration or dose not given beside the values
How it was run: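 Whole HEK293 cells expressing the human melanocortin receptor were incubated with ligand, and the cAMP they produced was measured as the read-out of adenylate cyclase activation. EC50 is the concentration giving 50% of maximal intracellular cAMP accumulation.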
Target sequence in this assay (Q01726 whole entry, looked up): as the sequence (Q01726 whole entry) above

[13] = target: T4, Melanocyte-stimulating hormone receptor; experiment: Displacement of [125I]NDP-alpha-MSH from human MC1R expressed in HEK293 cells relative to MT-II; assay type: cell-based
Target sequence in this assay (Q01726 whole entry, looked up): as the sequence (Q01726 whole entry) above

[14] = target: T1, Melanocortin receptor 5; experiment: Displacement of [125I]NDP-alpha-MSH from human MC5R expressed in HEK293 cells relative to MT-II; assay type: cell-based
How it was run: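 Binding efficiency was measured on whole HEK293 cells expressing hMC5R, by competition with 125I-NDP-α-MSH. It is the maximum radioligand displacement by the test compound divided by the maximum displacement caused by excess MT-II.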

T1 sequence (P33032 whole entry): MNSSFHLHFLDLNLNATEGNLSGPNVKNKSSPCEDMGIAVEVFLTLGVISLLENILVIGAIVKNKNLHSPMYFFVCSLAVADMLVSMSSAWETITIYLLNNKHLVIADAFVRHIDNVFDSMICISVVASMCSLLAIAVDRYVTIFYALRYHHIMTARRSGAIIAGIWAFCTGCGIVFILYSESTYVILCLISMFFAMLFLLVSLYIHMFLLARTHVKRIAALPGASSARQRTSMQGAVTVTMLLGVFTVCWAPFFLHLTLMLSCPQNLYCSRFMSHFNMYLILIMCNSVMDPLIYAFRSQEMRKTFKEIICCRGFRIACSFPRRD
T2 sequence (P41968 whole entry): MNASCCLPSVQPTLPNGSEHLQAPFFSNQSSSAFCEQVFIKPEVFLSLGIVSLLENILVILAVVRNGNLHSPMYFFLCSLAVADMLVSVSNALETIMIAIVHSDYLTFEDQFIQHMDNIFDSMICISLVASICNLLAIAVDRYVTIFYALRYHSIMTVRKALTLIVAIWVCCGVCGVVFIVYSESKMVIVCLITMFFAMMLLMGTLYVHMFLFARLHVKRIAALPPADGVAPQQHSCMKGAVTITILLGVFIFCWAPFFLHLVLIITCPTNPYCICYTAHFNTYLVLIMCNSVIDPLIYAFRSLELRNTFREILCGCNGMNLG
T3 sequence (P32245 whole entry): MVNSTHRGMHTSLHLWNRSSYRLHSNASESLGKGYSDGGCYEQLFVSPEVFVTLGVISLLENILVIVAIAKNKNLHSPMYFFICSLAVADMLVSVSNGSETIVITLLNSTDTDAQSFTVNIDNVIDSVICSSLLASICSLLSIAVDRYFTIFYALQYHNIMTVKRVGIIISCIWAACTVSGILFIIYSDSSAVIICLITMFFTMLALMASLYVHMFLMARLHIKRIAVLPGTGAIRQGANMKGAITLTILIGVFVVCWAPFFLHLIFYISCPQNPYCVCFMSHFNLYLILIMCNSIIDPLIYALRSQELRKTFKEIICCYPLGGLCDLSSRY

| Structure (SMILES) | Activity [14] | EC50 [1] | IC50 [2] | IC50 [3] | EC50 [4] | EC50 [5] | IC50 [6] | EC50 [7] | IC50 [8] | Activity [9] | Activity [10] | Activity [11] | Activity [12] | Activity [13] |
| --- | --- | --- | --- | --- | --- | --- | --- | --- | --- | --- | --- | --- | --- | --- |
| NC(N)=NCCC[C@H](NC(=O)CCc1c[nH]c2ccccc12)C(=O)N1C[C@@H]2CCCN2C[C@@H]1Cc1ccccc1 | – | > 10 µM | 0.1 nM | > 10000 nM | > 10 µM | > 10 µM | > 10000 nM | > 10 µM | > 10 µM | – | – | – | – | – |
| O=C(Cc1ccccc1)N1C[C@@H]2CCCN2C[C@@H]1Cc1ccccc1 | – | > 10 µM | > 10000 nM | 350 nM | 0.0027 µM | > 10 µM | 2.2 nM | > 10 µM | > 10 µM | 0% | 0% | 30% | 0% | 80% |
| O=C(CCc1c[nH]c2ccccc12)NCCCCCC(=O)N1C[C@@H]2CCCN2C[C@@H]1Cc1ccccc1 | 65% | > 10 µM | 0.4 nM | > 10000 nM | > 10 µM | > 10 µM | > 10000 nM | > 10 µM | > 10 µM | 0% | 0% | 0% | 0% | – |
| O=C(CCc1c[nH]c2ccccc12)N1C[C@@H]2CCCN2C[C@@H]1Cc1ccccc1 | 50% | > 10 µM | 0.8 nM | > 10000 nM | > 10 µM | > 10 µM | > 10000 nM | > 10 µM | > 10 µM | 0% | 0% | 0% | 0% | – |
| O=C(Cc1ccccc1)N1C[C@@H]2CCCN2C[C@H]1Cc1ccccc1 | – | > 10 µM | > 10000 nM | 5 nM | > 10 µM | > 10 µM | 1.3 nM | > 10 µM | 0.0012 µM | 0% | 0% | 0% | 0% | 90% |
| O=C(CCc1c[nH]c2ccccc12)N1C[C@@H]2CCCN2C[C@H]1Cc1ccccc1 | – | > 10 µM | > 10000 nM | 1.2 nM | > 10 µM | > 10 µM | 4 nM | > 10 µM | > 10 µM | 0% | 0% | 0% | 0% | 50% |

More lines, main results first:

| Activity [14] | Structure (SMILES) | EC50 [1] | IC50 [2] | IC50 [3] | EC50 [4] | EC50 [5] | IC50 [6] | EC50 [7] | IC50 [8] | Activity [9] | Activity [10] | Activity [11] | Activity [12] | Activity [13] |
| --- | --- | --- | --- | --- | --- | --- | --- | --- | --- | --- | --- | --- | --- | --- |
| 60% | N=C(N)NCCC[C@H](NC(=O)CCc1c[nH]c2ccccc12)C(=O)N1C[C@@H]2CCCN2C[C@@H]1Cc1ccccc1 | – | – | – | – | – | – | – | – | 0% | 0% | 0% | 20% | – |
| 50% | O=C(CCC(=O)N1C[C@@H]2CCCN2C[C@@H]1Cc1ccccc1)NCCc1c[nH]c2ccccc12 | > 10 µM | 0.5 nM | > 10000 nM | > 10 µM | > 10 µM | > 10000 nM | > 10 µM | > 10 µM | 0% | 0% | 0% | 0% | – |
| 60% | O=C(CCC(=O)N1C[C@@H]2CCCN2C[C@H]1Cc1ccccc1)NCCc1c[nH]c2ccccc12 | > 10 µM | 0.1 nM | > 10000 nM | > 10 µM | > 10 µM | > 10000 nM | > 10 µM | > 10 µM | 0% | 0% | 0% | 0% | – |
